Reference: ChEMBL document CHEMBL3822427, “An evaluation of Minor Groove Binders as anti-lung cancer therapeutics” (Bioorg Med Chem Lett, 2016)
Calls of active or inactive are those of the source. No cut-off for these calls is given here.

Columns and labels:
[1] = (§1) Antiproliferative activity against mouse B16-F10-Luc-G5 cells assessed as cell growth inhibition at 15.36 ug/ml measured after 24 hrs by luciferase gene assay relative to DMSO control; type: functional; conditions: read-out: GI
Mus musculus = species: Mus musculus; experiment: as §1; type: functional
[2] = Antiproliferative activity against mouse B16-F10-Luc-G5 cells assessed as cell growth inhibition measured after 24 hrs by luciferase gene assay; type: functional, cell-based
Outline: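 Luciferase-expressing murine melanoma cells exposed to a concentration series, with gemcitabine as positive control. Growth read by bioluminescence. IC50 is the mean of three experiments, each with three replicates per concentration, reported ± SD.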

[3] = Drug internalization in nucleus of mouse B16-F0-luc cells at 3 and 30 ug/ml measured after 1 hr by DAPI staining based fluorescence microscopic analysis; type: ADME
[4] = Potency index, ratio of gemcitabine IC50 to compound IC50 for mouse B16-F10-Luc-G5 cells; type: functional
Hepatocyte [5] = experiment: Cellular uptake in rat hepatocytes at 7.5 uM measured after 24 hrs by fluorescence analysis; type: ADME, cell-based
Outline: (§2)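 Primary hepatocyte monolayers exposed to 7.5µM compound over 24 h, with DMSO control. Uptake checked by fluorescence microscopy using red, green and blue filter settings. Morphology assessed by phase contrast with a x20 wet lens, including images at 60 min.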

Hepatocyte [6] = experiment: Cytotoxicity against rat hepatocytes assessed as change in cell morphology at 7.5 uM measured up to 24 hrs by phase contrast microscopic analysis; type: cell-based; outline: as §2
Hepatocyte [7] = experiment: Cytotoxicity against rat hepatocytes assessed as reduction in cell viability at 7.5 uM measured up to 24 hrs; type: cell-based
[8] = Drug internalization in nucleus of mouse B16-F0-luc cells at 250 uM measured after 1 hr by DAPI staining based fluorescence microscopic analysis; type: ADME
Outline: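 B16-F0-luc mouse melanoma cells exposed to the fluorescent S-MGB probe at two concentrations for 1 hr, with DMSO-only and Hoechst 33342 nuclear-stain controls. Examined live on an inverted fluorescence microscope (x20 objective) under brightfield and UV or DAPI filter sets. Nuclear localisation judged by overlaying fluorescence on brightfield images. Two experiments with separately prepared cells.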

Compound	inhibition of growth at 15.36 µg/mL [1] [%]	growth inhibition (GI) (Mus musculus)	further results
CSc1ccc(/C=C/c2ccc3cc(C(=O)Nc4cc(C(=O)Nc5cc(C(=O)NCCN6CCOCC6)n(C)c5)n(C)c4)ccc3n2)cc1	19		
Cn1cc(NC(=O)c2cc(NC(=O)c3ccc(/C=C/c4cccc(C(F)(F)F)c4)nc3)cn2C)cc1C(=O)NCCN1CCOCC1		inactive	
Cn1cc(NC(=O)c2ccc(/C=C/c3cnc4ccccc4c3)cc2)cc1C(=O)NCCN1CCOCC1	72		
COc1ccc(/C=C/c2ccc(C(=O)Nc3cc(C(=O)Nc4cc(C(=O)NCCN5CCOCC5)n(C)c4)n(C)c3)cn2)cc1	44		
Cn1cc(NC(=O)c2cc(NC(=O)c3ccc(/C=C/c4ccc5nsnc5c4)cc3)cn2C)cc1C(=O)NCCN1CCOCC1	37		
CC(C)c1nc(N)sc1C(=O)Nc1cc(C(=O)Nc2cc(C(=O)NCCN3CCOCC3)n(C)c2)n(C)c1	57		
COc1cccc(/C=C/c2ccc(C(=O)Nc3cc(C(=O)Nc4cc(C(=O)NCCN5CCOCC5)n(C(C)C)c4)n(C)c3)cc2)c1	88		IC50 [2]: 1100 nM
Nc1ccn([C@@H]2O[C@H](CO)[C@@H](O)C2(F)F)c(=O)n1 [GEMCITABINE]			IC50 [2]: 11000 nM
CN(C)c1ccc(/C=C/c2ccc(C(=O)Nc3cc(C(=O)Nc4cc(C(=O)NCCN5CCOCC5)n(C)c4)n(C)c3)cn2)cc1			Drug uptake [3]: Dose-dependent effect
COc1cccc(/C=C/c2ccc(C(=O)Nc3cc(C(=O)Nc4cc(C(=O)NCCN5CCOCC5)n(C)c4)n(C)c3)cc2)c1		inactive	
CC(C)n1cc(NC(=O)c2cc(NC(=O)c3ccc(/C=C/c4ccc(C(F)(F)F)cc4)cc3)cn2C)cc1C(=O)NCCN1CCOCC1			IC50 [2]: 2160 nM
CCC(C)n1cc(NC(=O)c2cc(NC(=O)c3ccc(/C=C/c4ccc(OC)cc4)nc3)cn2C)cc1C(=O)NCCN1CCOCC1 (stereo not drawn)	84		
COc1cccc(C(=N)Nc2cc(C(=O)Nc3cc(C(=O)Nc4nc(C(=O)NCCCN(C)C)c(CCC(C)C)s4)n(C)c3)n(C)c2)c1	34		
Cn1cc(NC(=O)c2cc(NC(=O)c3cc(NC(=O)c4ccc(Cl)cc4Cl)cn3C)cn2C)cc1C(=O)NCCCN1CCOCC1		inactive	
COc1ccc(/C=C/c2ccc(C(=O)Nc3cc(C(=O)Nc4cc(C(=O)NCCN5CCOCC5)n(C(C)C)c4)n(C)c3)cn2)cc1	83		IC50 [2]: 810 nM
Cn1cc(NC(=O)c2cc(NC(=O)c3ccc(/C=C/c4ccc(C(F)(F)F)cc4)cc3)cn2C)cc1C(=O)NCCN1CCOCC1	77		IC50 [2]: 160 nM; Ratio IC50 [4]: 70; Drug uptake (Hepatocyte [5]): Not Active; Activity (Hepatocyte [6]): Non-toxic; Activity (Hepatocyte [7]): Non-toxic
COc1ccc(/C=C(/C(=O)Nc2cc(C(=O)Nc3cc(C(=O)NCCCN(C)C)n(C)c3)n(C)c2)c2ccc(OC)cc2)cc1		inactive	
CC(=N)Nc1cc(C(=O)Nc2cc(C(=O)Nc3nc(C(=O)NCCCN(C)C)c(CCC(C)C)s3)n(C)c2)n(C)c1		inactive	
COc1cccc(C(=N)Nc2ccc(C(=O)Nc3cc(C(=O)Nc4cc(C(=O)NCCN5CCOCC5)n(C)c4)n(C)c3)cc2)c1	77		
Cn1cc(NC(=O)c2cc(NC(=O)c3ccc(/C=C/c4cccc(F)c4)cc3)cn2C)cc1C(=O)NCCN1CCOCC1	46		

Compound	inhibition of growth at 15.36 µg/mL [1] [%]	growth inhibition (GI) (Mus musculus)	further results
COc1cccc(C(=O)Nc2nc(C(=O)Nc3cc(C(=O)Nc4cc(C(=O)NCCCN(C)C)n(C)c4)n(C)c3)c(C(C)C)s2)c1		inactive	
CC(C)c1sc(N)nc1C(=O)Nc1cc(C(=O)NCCN2CCOCC2)n(C)c1	2.2		
CCOc1ccc(-c2nc3cc(-c4nc5cc(N6CCN(C)CC6)ccc5[nH]4)ccc3[nH]2)cc1.Cl.Cl.Cl			Drug uptake [8]: Active
COc1ccc(/C=C/c2ccc(C(=O)Nc3cc(C(=O)N4CCN(C)CC4)n(C)c3)cn2)cc1	59		
COc1cccc(/C=C/c2ccc(C(=O)Nc3cc(C(=O)NCCN4CCOCC4)n(C)c3)cc2)c1	55		IC50 [2]: 810 nM
CC(=O)Nc1cc(C(=O)Nc2cc(C(=O)Nc3cc(C(=O)NCCCN(C)C)n(C)c3)n(C)c2)c(C)s1		inactive	
COc1cccc(C(=N)Nc2cc(C(=O)Nc3cc(C(=O)Nc4cc(C(=O)NCCCN5CCOCC5)n(C)c4)n(C)c3)n(C)c2)c1		inactive	
CCC(C)n1cc(NC(=O)c2ccc(/C=C/c3ccc(OC)cc3)nc2)cc1C(=O)Nc1cc(C(=O)NCCN2CCOCC2)n(C)c1 (stereo not drawn)	84		
COc1cccc(/C=C/c2ccc(C(=O)Nc3cc(C(=O)Nc4cc(C(=O)NCCC(=N)N)n(C)c4)n(C)c3)cc2)c1	67		
COc1ccc(/C=C/c2ccc(C(=O)Nc3cc(C(=O)Nc4cc(C(=O)NCCN5CCOCC5)n(C)c4)n(C(C)C)c3)cn2)cc1	85		
Cn1cc(NC(=O)c2cc(NC(=O)c3ccc(/C=C/c4ccc(F)cc4)cc3)cn2C)cc1C(=O)NCCN1CCOCC1		inactive	
CC(C)n1cc(NC(=O)c2cc(NC(=O)c3cnc4ccccc4n3)cn2C)cc1C(=O)Nc1cc(C(=O)NCCCN(C)C)n(C)c1		inactive	
CC(C)CCc1sc(NC(=O)c2cc(NC(=O)c3ccc(/C=C/c4cc5ccccc5nc4Cl)cc3)cn2C)nc1C(=O)NCCN1CCOCC1		inactive	
Cc1sc(NC(=O)c2ccc3c(c2)C(=O)c2ccccc2C3=O)cc1C(=O)Nc1cc(C(=O)Nc2cc(C(=O)NCCCN(C)C)n(C)c2)n(CCC(C)C)c1	40		
Cn1cc(NC(=O)c2cc(NC(=O)c3ccc(/C=C/c4ccc5nonc5c4)cc3)cn2C)cc1C(=O)NCCN1CCOCC1	30.9		
CC(=O)Nc1cc(C(=O)Nc2cc(C(=O)Nc3cc(C(=O)Nc4cc(C(=O)NCCCN(C)C)n(C)c4)n(CCC(C)C)c3)n(C)c2)n(C)c1		inactive	
CC(C)n1cc(NC(=O)c2cc(NC(=O)c3cnc(Cl)c(Cl)c3)cn2C)cc1C(=O)Nc1cc(C(=O)NCCCN(C)C)n(C)c1	16.1		
CC(=N)Nc1cc(C(=O)Nc2cc(C(=O)Nc3cc(C(=O)NCCCN(C)C)n(C)c3)n(C)c2)n(C)c1		inactive	
COc1cccc(C(=N)Nc2cc(C(=O)Nc3cc(C(=O)Nc4nc(C(=O)NCCCN(C)C)c(C(C)C)s4)n(C)c3)n(C)c2)c1	34		
COc1cccc(/C=C/c2ccc(C(=O)Nc3cc(C(=O)N4CCN(C)CC4)n(C)c3)cc2)c1	76		
